Laboratory results published in ChEMBL document CHEMBL4145466, “Design, synthesis, and biological evaluation of novel combretastatin A-4 thio derivatives as microtubule targeting agents” (Eur J Med Chem, 2018).
The source made the active and inactive calls. The rule behind the calls is not given here.

How the values were obtained:
HaCaT [1] = test: Induction of apoptosis in human HaCaT cells assessed as increase in histone-associated DNA fragments in mononucleosomes at 0.1 uM after 24 hrs by ELISA; format: cell-based
Method in brief: (§1)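 HaCaT cells (2 × 10^4), grown in DMEM with 10% FBS, penicillin/streptomycin and 2 mM L-glutamine, exposed to compound (DMSO stock) for 24 h. Cells lysed, supernatant taken after centrifugation and incubated 2 h on a streptavidin-coated plate with anti-histone-biotin and anti-DNA-peroxidase. ABTS added for 30 min, A405 read. Output is enrichment factor vs control, mean ± SD of three independent experiments.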

HeLa = test: Potency index, ratio of CA-4 IC50 to compound IC50 for cytotoxicity against human HeLa cells; format: functional
A-431 [2] = test: Induction of apoptosis in human A431 cells assessed as increase in histone-associated DNA fragments in mononucleosomes at 0.1 uM after 24 hrs by ELISA; format: functional, cell-based
Method in brief: (§2)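 Cells (2 × 10^4) were incubated for 24 h at 0.1, 0.5 or 1 µM, lysed and centrifuged. Supernatants went onto a streptavidin plate with anti-histone-biotin and anti-DNA-peroxidase for 2 h, followed by ABTS for 30 min and a reading at 405 nm. Nucleosome content was expressed as an enrichment factor, as mean ± SD of three experiments.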

MDA-MB-231 [3] = test: Induction of apoptosis in human MDA-MB-231 cells assessed as increase in histone-associated DNA fragments in mononucleosomes at 0.1 uM after 24 hrs by ELISA; format: functional, cell-based; method in brief: as §2
HaCaT [4] = test: Induction of apoptosis in human HaCaT cells assessed as increase in histone-associated DNA fragments in oligonucleosomes at 0.1 uM after 24 hrs by ELISA; format: cell-based; method in brief: as §1
MCF7 [5] = test: Induction of apoptosis in human MCF7 cells assessed as increase in histone-associated DNA fragments in mononucleosomes at 0.1 uM after 24 hrs by ELISA; format: functional, cell-based; method in brief: as §2
SK-OV-3 [6] = test: Induction of apoptosis in human SKOV3 cells assessed as increase in histone-associated DNA fragments in oligonucleosomes at 0.1 uM after 24 hrs by ELISA; format: functional, cell-based; method in brief: as §2
MDA-MB-231 [7] = test: Induction of apoptosis in human MDA-MB-231 cells assessed as increase in histone-associated DNA fragments in oligonucleosomes at 0.1 uM after 24 hrs by ELISA; format: functional, cell-based; method in brief: as §2
MCF7 [8] = test: Induction of apoptosis in human MCF7 cells assessed as increase in histone-associated DNA fragments in mononucleosomes after 24 hrs by ELISA; format: functional, cell-based; method in brief: as §2
Tubulin (Homo sapiens) [9] = molecular target: T1, Tubulin (Homo sapiens) (UniProt P68371+Q9H4B7+P0DPH7+P68366+Q13509+Q71U36+P04350+Q3ZCM7+P07437+P68363+Q9BQE3+Q6PEY2+Q13885+Q9BVA1+Q9BUF5); test: Inhibition of tubulin polymerization in human SKOV3 cells assessed as chromatin condensation at 1 uM after 24 hrs by Hoechst 33258 staining-based fluorescence microscopic analysis; format: cell-based
Method in brief: (§3)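 Cells seeded at 12.5 × 10^4 per well and exposed to 1 µM compound for 24 h. Nuclei were stained with Hoechst 33258 (10 µg/mL, 30 min, 37 °C), then fixed in 4% formaldehyde/PBS (15 min, RT). Cells were permeabilized with 1% Triton X-100, blocked with 2% BSA/PBS for 1 h, and incubated with anti-α-tubulin-FITC (1:50) overnight at 4 °C. Imaged by fluorescence microscopy.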

MDA-MB-231 [10] = test: Induction of apoptosis in human MDA-MB-231 cells assessed as increase in histone-associated DNA fragments in oligonucleosomes after 24 hrs by ELISA; format: functional, cell-based; method in brief: as §2
Tubulin (Homo sapiens) [11] = molecular target: T1, Tubulin (Homo sapiens); test: Inhibition of tubulin polymerization in human HeLa cells assessed as chromatin condensation at 1 uM after 24 hrs by Hoechst 33258 staining-based fluorescence microscopic analysis; format: cell-based; method in brief: as §3
MDA-MB-231 [12] = test: Induction of apoptosis in human MDA-MB-231 cells assessed as increase in histone-associated DNA fragments in mononucleosomes after 24 hrs by ELISA; format: functional, cell-based; method in brief: as §2
A-431 [13] = test: Induction of apoptosis in human A431 cells assessed as increase in histone-associated DNA fragments in oligonucleosomes after 24 hrs by ELISA; format: functional, cell-based; method in brief: as §2
Tubulin (Homo sapiens) [14] = molecular target: T1, Tubulin (Homo sapiens); test: Inhibition of tubulin polymerization in human A431 cells assessed as chromatin condensation at 1 uM after 24 hrs by Hoechst 33258 staining-based fluorescence microscopic analysis; format: cell-based
Method in brief: (§4)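 Cells were seeded at 12.5 × 10^4 per well and treated at 1 µM for 24 h. They were stained with Hoechst 33258 (10 µg/mL, 30 min, 37 °C), fixed in 4% formaldehyde, permeabilized with 1% Triton X-100 and blocked in 2% BSA. Anti-α-tubulin-FITC (1:50) was applied overnight at 4 °C, and cells were imaged by fluorescence microscopy.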

SK-OV-3 [15] = test: Cell cycle arrest in human SKOV3 cells assessed as accumulation of cells at G2/M phase after 24 hrs by propidium iodide staining-based FACS analysis; format: functional
Method in brief: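 Cells were seeded at 5 × 10^5 per well in DMEM with 10% FBS and left overnight, then exposed to 0.1, 0.5 or 1 µM for 24 h. DMSO served as the negative control and 50 nM camptothecin as the positive control. Cells were trypsinized, fixed in 70% ethanol for 30 min at 4 °C, stained with 50 µg/mL PI plus 100 µg/mL RNase A for 30 min in the dark, and analysed by flow cytometry. Results are mean ± SD of three experiments, compared by ANOVA with Dunnett's test.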

Tubulin (Homo sapiens) [16] = molecular target: T1, Tubulin (Homo sapiens); test: Inhibition of tubulin polymerization in human MDA-MB-231 cells assessed as chromatin condensation at 1 uM after 24 hrs by Hoechst 33258 staining-based fluorescence microscopic analysis; format: cell-based; method in brief: as §3
MCF7 [17] = test: Induction of apoptosis in human MCF7 cells assessed as increase in histone-associated DNA fragments in oligonucleosomes after 24 hrs by ELISA; format: functional, cell-based; method in brief: as §2
A-431 [18] = test: Induction of apoptosis in human A431 cells assessed as increase in histone-associated DNA fragments in mononucleosomes after 24 hrs by ELISA; format: functional, cell-based; method in brief: as §2
Tubulin = test: Inhibition of tubulin polymerization in human HaCaT cells assessed as chromatin condensation at 1 uM after 24 hrs by Hoechst 33258 staining-based fluorescence microscopic analysis; format: cell-based; method in brief: as §4

Row | inhibition (Tubulin (Homo sapiens) [9]) | inhibition (Tubulin (Homo sapiens) [11]) | inhibition (Tubulin (Homo sapiens) [14]) | inhibition (Tubulin (Homo sapiens) [16]) | inhibition (INH) (Tubulin) | Compound | Activity (HaCaT [1]) | Ratio IC50 (HeLa) | Activity (A-431 [2]) | Activity (MDA-MB-231 [3]) | Activity (HaCaT [4]) | Activity (MCF7 [5]) | Activity (SK-OV-3 [6]) | Activity (MDA-MB-231 [7]) | Activity (MCF7 [8]) | Activity (MDA-MB-231 [10]) | Activity (MDA-MB-231 [12]) | Activity (A-431 [13]) | Activity (SK-OV-3 [15]) | Activity (MCF7 [17]) | Activity (A-431 [18])
1 | – | – | – | – | – | COc1ccc(-c2ocnc2-c2cc(OC)c(SC)c(OC)c2)cc1O | Toxic | 10 | Active | Active | Toxic | Active | Active | Active | – | – | – | – | – | – | –
2 | Active | Active | Active | Active | Active | COc1ccc(-c2ocnc2-c2cc(Br)c(OC)c(OC)c2)cc1SC | – | – | – | – | – | – | – | – | Dose-dependent effect | Dose-dependent effect | Dose-dependent effect | Dose-dependent effect | Dose-dependent effect | Dose-dependent effect | Dose-dependent effect
